pIC50: −log10 of the molar value. Blank lines part the entries; values can stand above or below the molecule they belong to.
Legend:
[1] = Oral bioavailability in Sprague-Dawley rat at 20 mg/kg; format: ADME, organism-based; conditions: in vivo
Outline: (§1)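 Sprague-Dawley rats were dosed orally or intravenously, and blood was sampled after dosing. Plasma was separated by centrifugation and deproteinized with methanol containing an internal standard. The supernatant was diluted with methanol, centrifuged again and quantified by LC/MS/MS.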

[2] = Half life in Sprague-Dawley rat at 20 mg/kg, po; format: ADME, organism-based; design: dose 20 mg/kg, route oral; conditions: in vivo; outline: as §1
CYP2C9 = CYP2C9 (Homo sapiens, UniProt P11712); test: Inhibition of CYP2C9 (unknown origin) at 100 uM relative to control; format: ADME
CYP2C9, sequence (P11712 whole entry): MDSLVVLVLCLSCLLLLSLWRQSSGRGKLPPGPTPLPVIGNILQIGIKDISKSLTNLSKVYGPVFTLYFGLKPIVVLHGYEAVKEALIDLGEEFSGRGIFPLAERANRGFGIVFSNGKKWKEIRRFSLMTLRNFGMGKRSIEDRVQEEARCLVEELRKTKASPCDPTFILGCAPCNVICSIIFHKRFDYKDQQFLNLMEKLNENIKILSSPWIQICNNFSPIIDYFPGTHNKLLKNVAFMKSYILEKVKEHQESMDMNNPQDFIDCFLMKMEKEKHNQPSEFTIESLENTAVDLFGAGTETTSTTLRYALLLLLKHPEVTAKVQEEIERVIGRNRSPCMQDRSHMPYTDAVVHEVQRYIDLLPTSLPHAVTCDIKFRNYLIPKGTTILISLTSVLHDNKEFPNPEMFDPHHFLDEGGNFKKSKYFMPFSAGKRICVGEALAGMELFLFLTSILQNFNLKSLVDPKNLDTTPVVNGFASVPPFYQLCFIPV

[3] = Half life in Sprague-Dawley rat at 5 mg/kg, iv; format: ADME, organism-based; design: dose 5 mg/kg, route intravenous; conditions: in vivo; outline: as §1
[4] = Mean residence time in Sprague-Dawley rat at 20 mg/kg, po; format: ADME, organism-based; design: dose 20 mg/kg, route oral; conditions: in vivo; outline: as §1
[5] = Tmax in Sprague-Dawley rat at 20 mg/kg, po; format: ADME, organism-based; design: dose 20 mg/kg, route oral; conditions: in vivo; outline: as §1
[6] = Tmax in Sprague-Dawley rat at 5 mg/kg, iv; format: ADME, organism-based; design: dose 5 mg/kg, route intravenous; conditions: in vivo; outline: as §1
[7] = Cmax in Sprague-Dawley rat at 5 mg/kg, iv; format: ADME, organism-based; design: dose 5 mg/kg, route intravenous; conditions: in vivo; outline: as §1
Mus musculus [8] = test: Antidiabetic activity in ICR mouse assessed as decrease in blood glucose AUC (0 to 120 mins) at 15 mg/kg administered for 30 mins prior to glucose challenge measured after 4 hrs by OGTT relative to vehicle-treated control; format: functional; design: scale not given: the % may be the effect or the level left
Outline: (§2)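 ICR mice were fasted 16 h and given one dose in 0.5% methylcellulose vehicle (10 mL/kg). An oral glucose load of 2.5 g/kg followed; methods state 30 min after dosing, the figure legend 4 h.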

[9] = Cmax in Sprague-Dawley rat at 20 mg/kg, po; format: ADME, organism-based; design: dose 20 mg/kg, route oral; conditions: in vivo; outline: as §1
[10] = Apparent clearance in Sprague-Dawley rat at 5 mg/kg, iv; format: ADME, organism-based; design: dose 5 mg/kg, route intravenous; conditions: in vivo, read-out: CL(app) (converted); outline: as §1
Mus musculus [11] = test: Antidiabetic activity in ICR mouse assessed as decrease in blood glucose AUC (0 to 120 mins) administered for 30 mins prior to glucose challenge measured after 4 hrs by OGTT; format: functional, organism-based
Outline: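 ICR mice fasted 16 h, then given a single dose of 15 or 50 mg/kg; vehicle 0.5% methylcellulose (10 mL/kg), LAF237 30 mg/kg as positive control. Oral glucose 2.5 g/kg given 30 min after dosing (legend says 4 h). Blood glucose read at 0, 15, 30, 60, 90, 120 min for AUC0–120. Mean ± SE, n = 10; Student's t-test.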

Cytochrome P450 3A4 = Cytochrome P450 3A4 (Homo sapiens, UniProt P08684); test: Inhibition of CYP3A4 (unknown origin); format: ADME
Cytochrome P450 3A4, sequence (P08684 whole entry): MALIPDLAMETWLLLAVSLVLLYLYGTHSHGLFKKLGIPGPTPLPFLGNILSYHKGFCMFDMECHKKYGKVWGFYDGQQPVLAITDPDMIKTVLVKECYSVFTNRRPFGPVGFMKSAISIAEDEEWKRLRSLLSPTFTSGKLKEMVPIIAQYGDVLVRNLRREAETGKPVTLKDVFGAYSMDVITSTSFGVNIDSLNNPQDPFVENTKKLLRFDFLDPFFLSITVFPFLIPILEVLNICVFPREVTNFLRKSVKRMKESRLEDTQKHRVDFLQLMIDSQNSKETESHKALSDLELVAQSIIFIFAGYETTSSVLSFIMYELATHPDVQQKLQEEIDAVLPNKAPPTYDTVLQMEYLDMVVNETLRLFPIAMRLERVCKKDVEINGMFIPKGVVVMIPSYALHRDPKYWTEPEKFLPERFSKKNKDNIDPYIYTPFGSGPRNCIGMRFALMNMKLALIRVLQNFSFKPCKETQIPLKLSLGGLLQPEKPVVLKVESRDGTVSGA

[12] = Mean residence time in Sprague-Dawley rat at 5 mg/kg, iv; format: ADME, organism-based; design: dose 5 mg/kg, route intravenous; conditions: in vivo; outline: as §1
[13] = AUC (0 to infinity) in Sprague-Dawley rat at 5 mg/kg, iv; format: ADME, organism-based; design: time infinity, dose 5 mg/kg, route intravenous; conditions: plasma; outline: as §1
[14] = AUC (0 to infinity) in Sprague-Dawley rat at 20 mg/kg, po; format: ADME, organism-based; design: time infinity, dose 20 mg/kg, route oral; conditions: plasma; outline: as §1
Mus musculus [15] = test: Antidiabetic activity in ICR mouse assessed as decrease in blood glucose AUC (0 to 120 mins) at 50 mg/kg administered for 30 mins prior to glucose challenge measured after 4 hrs by OGTT relative to vehicle-treated control; format: functional; design: scale not given: the % may be the effect or the level left; outline: as §2
[16] = AUC (0 to t) in Sprague-Dawley rat at 20 mg/kg, po; format: ADME, organism-based; design: dose 20 mg/kg, route oral; conditions: plasma; outline: as §1
[17] = AUC (0 to t) in Sprague-Dawley rat at 5 mg/kg, iv; format: ADME, organism-based; design: dose 5 mg/kg, route intravenous; conditions: plasma; outline: as §1
Dipeptidyl peptidase 8 = Dipeptidyl peptidase 8 (Homo sapiens, UniProt Q6V1X1); test: Inhibition of recombinant his6-tagged DPP8 (unknown origin) expressed in baculovirus expression system using Ala-pro-AMC as substrate by fluorometric analysis
Dipeptidyl peptidase 8, sequence (Q6V1X1 whole entry): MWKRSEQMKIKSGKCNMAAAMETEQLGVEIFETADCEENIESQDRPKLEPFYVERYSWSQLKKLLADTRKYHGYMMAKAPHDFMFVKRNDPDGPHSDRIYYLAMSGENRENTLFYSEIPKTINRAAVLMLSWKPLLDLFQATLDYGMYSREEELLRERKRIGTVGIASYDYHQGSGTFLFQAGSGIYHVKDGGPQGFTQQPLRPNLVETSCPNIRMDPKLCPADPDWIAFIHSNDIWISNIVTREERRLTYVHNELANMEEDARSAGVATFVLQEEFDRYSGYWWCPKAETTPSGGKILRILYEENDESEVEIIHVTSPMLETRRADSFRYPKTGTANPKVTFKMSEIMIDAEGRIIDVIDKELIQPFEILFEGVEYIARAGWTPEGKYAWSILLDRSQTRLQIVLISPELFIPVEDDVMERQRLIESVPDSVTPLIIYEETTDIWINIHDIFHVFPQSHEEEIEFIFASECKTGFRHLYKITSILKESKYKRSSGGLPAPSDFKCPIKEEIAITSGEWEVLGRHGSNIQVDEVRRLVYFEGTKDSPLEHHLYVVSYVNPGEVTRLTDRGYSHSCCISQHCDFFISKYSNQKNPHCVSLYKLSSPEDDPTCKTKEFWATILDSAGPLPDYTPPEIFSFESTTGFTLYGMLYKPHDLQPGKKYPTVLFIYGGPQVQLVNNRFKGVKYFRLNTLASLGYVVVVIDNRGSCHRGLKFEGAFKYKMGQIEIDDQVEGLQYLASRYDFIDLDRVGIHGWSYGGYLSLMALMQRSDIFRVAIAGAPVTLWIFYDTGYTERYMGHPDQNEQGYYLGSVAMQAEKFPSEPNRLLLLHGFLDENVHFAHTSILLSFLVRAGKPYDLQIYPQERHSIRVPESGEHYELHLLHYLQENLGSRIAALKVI

Dipeptidyl peptidase 9 = Dipeptidyl peptidase 9 (Homo sapiens, UniProt Q86TI2); test: Inhibition of recombinant his6-tagged DPP9 (unknown origin) expressed in baculovirus expression system using Ala-pro-AMC as substrate by fluorometric analysis
Dipeptidyl peptidase 9, sequence (Q86TI2 whole entry): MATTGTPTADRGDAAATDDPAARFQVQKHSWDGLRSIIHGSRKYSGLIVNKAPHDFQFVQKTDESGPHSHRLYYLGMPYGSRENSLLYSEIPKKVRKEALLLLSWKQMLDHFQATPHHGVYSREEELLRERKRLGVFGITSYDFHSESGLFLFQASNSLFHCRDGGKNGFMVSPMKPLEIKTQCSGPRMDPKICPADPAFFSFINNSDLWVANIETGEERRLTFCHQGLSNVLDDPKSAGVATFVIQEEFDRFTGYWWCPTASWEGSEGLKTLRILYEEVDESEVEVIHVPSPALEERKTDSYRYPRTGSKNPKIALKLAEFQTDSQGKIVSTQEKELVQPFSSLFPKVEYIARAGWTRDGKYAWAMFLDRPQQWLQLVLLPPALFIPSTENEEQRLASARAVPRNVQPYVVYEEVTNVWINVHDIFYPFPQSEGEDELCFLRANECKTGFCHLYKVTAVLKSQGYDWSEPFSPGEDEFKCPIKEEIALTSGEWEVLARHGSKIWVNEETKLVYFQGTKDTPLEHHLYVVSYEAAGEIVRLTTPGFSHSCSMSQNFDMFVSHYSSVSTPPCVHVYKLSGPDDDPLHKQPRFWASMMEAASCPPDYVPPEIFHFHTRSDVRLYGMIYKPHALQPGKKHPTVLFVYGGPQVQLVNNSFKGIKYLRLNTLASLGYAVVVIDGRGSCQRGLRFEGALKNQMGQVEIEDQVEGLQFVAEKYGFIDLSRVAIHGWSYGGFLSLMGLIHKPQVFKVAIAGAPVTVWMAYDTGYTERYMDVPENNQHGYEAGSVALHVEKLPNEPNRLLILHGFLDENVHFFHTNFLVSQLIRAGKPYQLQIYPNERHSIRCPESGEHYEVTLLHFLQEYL

Homo sapiens [18] = organism: Homo sapiens; test: Selectivity ratio of IC50 for recombinant his6-tagged DPP8 (unknown origin) to IC50 for recombinant his6-tagged DPP4 (unknown origin)
Outline: (§3)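 His6-tagged DPP4, DPP8 and DPP9 were expressed in High Five insect cells by baculovirus and purified on Ni-NTA. Activity was followed continuously by fluorescence of AMC released from Ala-Pro-AMC (ex 355/em 460 nm). DPP4 ran at 50 pmol/L enzyme in HEPES pH 7.5 with 0.1 mg/mL BSA; DPP8 and DPP9 ran at pH 8.0. IC50s came from quadruplicate sigmoidal variable-slope fits, and the ratio is the IC50 ratio.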

Homo sapiens [19] = organism: Homo sapiens; test: Selectivity ratio of IC50 for recombinant his6-tagged DPP9 (unknown origin) to IC50 for recombinant his6-tagged DPP4 (unknown origin); outline: as §3
Dipeptidyl peptidase 4 = Dipeptidyl peptidase 4 (Homo sapiens, UniProt P27487); test: Inhibition of recombinant his6-tagged DPP4 (unknown origin) expressed in baculovirus expression system using Ala-pro-AMC as substrate by fluorometric analysis
Dipeptidyl peptidase 4, sequence (P27487 whole entry): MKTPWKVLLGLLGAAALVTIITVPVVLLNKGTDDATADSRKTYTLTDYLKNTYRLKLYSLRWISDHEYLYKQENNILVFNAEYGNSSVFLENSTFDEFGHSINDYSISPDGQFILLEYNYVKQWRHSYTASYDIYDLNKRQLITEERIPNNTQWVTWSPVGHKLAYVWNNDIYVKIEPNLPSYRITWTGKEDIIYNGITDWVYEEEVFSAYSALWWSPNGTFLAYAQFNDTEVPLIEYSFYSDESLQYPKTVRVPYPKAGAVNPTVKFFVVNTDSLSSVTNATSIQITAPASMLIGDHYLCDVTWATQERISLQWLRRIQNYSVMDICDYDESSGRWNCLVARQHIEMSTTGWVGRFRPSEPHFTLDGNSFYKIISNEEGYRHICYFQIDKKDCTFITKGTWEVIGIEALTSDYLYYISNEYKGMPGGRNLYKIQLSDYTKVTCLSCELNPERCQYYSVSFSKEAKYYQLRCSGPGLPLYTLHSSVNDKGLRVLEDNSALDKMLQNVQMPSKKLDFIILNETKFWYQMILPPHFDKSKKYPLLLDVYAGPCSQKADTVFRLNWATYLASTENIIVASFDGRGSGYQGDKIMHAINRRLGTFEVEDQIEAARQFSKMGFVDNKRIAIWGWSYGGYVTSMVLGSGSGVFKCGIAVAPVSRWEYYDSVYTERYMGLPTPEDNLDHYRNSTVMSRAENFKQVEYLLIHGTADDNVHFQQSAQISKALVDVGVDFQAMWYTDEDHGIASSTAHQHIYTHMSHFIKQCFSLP

bioavailability [1]: 16.8%
half-life [2]: 218 min
inhibition at 100 µM (CYP2C9): -20.3%
half-life [3]: 37.8 min
MRT [4]: 189 min
Tmax [5]: 18 min
Tmax [6]: 18 min
Cmax [7]: 2030 ng/mL
Cmax [9]: 2200 ng/mL
clearance [10]: 43.5 mL/min/kg
pIC50 (Cytochrome P450 3A4): 5.66
MRT [12]: 33 min
AUC(0-inf) [13]: 1920 ng·h/mL
AUC(0-inf) [14]: 1580 ng·h/mL
AUC(0-t) [16]: 1290 ng·h/mL
AUC(0-t) [17]: 1920 ng·h/mL
Structure (SMILES): N#C[C@@H]1C[C@H](F)CN1C(=O)[C@@H](N)Cc1cc2c(cc1Br)OCO2
Activity (Mus musculus [8]): 12.2%
Activity (Mus musculus [11]): Dose-dependent effect
Activity (Mus musculus [15]): 23.6%

pIC50 (Dipeptidyl peptidase 8): 3.90
pIC50 (Dipeptidyl peptidase 9): 3.84
Structure (SMILES): N#C[C@@H]1CCCN1C(=O)[C@@H](N)Cc1ccccn1

pIC50 (Dipeptidyl peptidase 8): < 3.54
Ratio IC50 (Homo sapiens [18]): > 2.5
Ratio IC50 (Homo sapiens [19]): > 2.5
pIC50 (Dipeptidyl peptidase 9): < 3.54
pIC50 (Dipeptidyl peptidase 4): 3.94
Structure (SMILES): N#C[C@@H]1CCCN1C(=O)[C@@H](N)Cc1ccoc1

From ChEMBL document CHEMBL3124820, “Design, synthesis and biological evaluation of hetero-aromatic moieties substituted pyrrole-2-carbonitrile derivatives as dipeptidyl peptidase IV inhibitors” (Eur J Med Chem, 2014)
